Activity calls are given as the source filed them. No cut-off for these calls is given here.
Experiments:
HeLa = test: Antiproliferative activity against human HeLa cells after 72 hrs by CCK8 assay; assay type: functional, cell-based; conditions: Homo sapiens, HeLa, 72 h
[1] = Inhibition of PI3K p110alpha/p85 (unknown origin) using PIP2/ATP as substrate after 1 hr by kinase glo luminescent assay; set-up: species or system Homo sapiens
Summary of the method: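 PI3K p110α activity read by Kinase-Glo Plus luminescence. IC50 is the mean of triplicate measurements.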

MCF7 = test: Antiproliferative activity against human MCF7 cells after 72 hrs by CCK8 assay; assay type: functional, cell-based; conditions: Homo sapiens, MCF7, 72 h
SK-BR-3 = test: Antiproliferative activity against human SK-BR-3 cells after 72 hrs by CCK8 assay; assay type: functional, cell-based; conditions: SK-BR-3, 72 h
Homo sapiens [2] = species: Homo sapiens; test: Selectivity ratio of IC50 for PI3K p110beta/p85 (unknown origin) to IC50 for PI3K p110alpha/p85 (unknown origin)
MDA-MB-231 [3] = test: Antiproliferative activity against human MDA-MB-231 cells by WST8 assay; assay type: functional, cell-based
[4] = target: PI3-kinase subunit gamma/Phosphoinositide 3-kinase regulatory subunit 5 (Homo sapiens, UniProt P48736); test: Inhibition of PI3K p110gamma/p101 (unknown origin) using PIP2/ATP as substrate after 1 hr by kinase glo luminescent assay; assay type: protein-complex assay
PANC-1 = test: Antiproliferative activity against human PANC1 cells after 72 hrs by CCK8 assay; assay type: functional, cell-based; conditions: Homo sapiens, PANC-1, 72 h
PC-3 = test: Antiproliferative activity against human PC3 cells after 72 hrs by CCK8 assay; assay type: functional, cell-based; conditions: PC-3, 72 h
NCI-N87 = test: Antiproliferative activity against human NCI-N87 cells after 72 hrs by CCK8 assay; assay type: functional, cell-based; conditions: Homo sapiens, NCI-N87, 72 h
U-937 = test: Antiproliferative activity against human U937 cells after 72 hrs by CCK8 assay; assay type: functional, cell-based; conditions: Homo sapiens, U-937, 72 h
[5] = Inhibition of PI3K p110delta/p85 (unknown origin) using PIP2/ATP as substrate after 1 hr by kinase glo luminescent assay; set-up: species or system Homo sapiens
[6] = Inhibition of PI3K p110beta/p85 (unknown origin) using PIP2/ATP as substrate after 1 hr by kinase glo luminescent assay; set-up: species or system Homo sapiens
HL-60 = test: Antiproliferative activity against human HL60 cells after 72 hrs by CCK8 assay; assay type: functional, cell-based; conditions: HL-60, 72 h
A-431 = test: Antiproliferative activity against human A431 cells after 72 hrs by CCK8 assay; assay type: functional, cell-based; conditions: Homo sapiens, A-431, 72 h
A549 = test: Antiproliferative activity against human A549 cells after 72 hrs by CCK8 assay; assay type: functional, cell-based; conditions: Homo sapiens, A549, 72 h
MOLT-4 = test: Antiproliferative activity against human MOLT4 cells after 72 hrs by CCK8 assay; assay type: functional, cell-based; conditions: Homo sapiens, MOLT-4, 72 h
Homo sapiens [7] = species: Homo sapiens; test: Inhibition of PI3K in human U937 cells assessed as suppression of AKT phosphorylation at S473 after 24 hrs by Western blot analysis; assay type: cell-based
Bel-7402 = test: Antiproliferative activity against human Bel7402 cells after 72 hrs by CCK8 assay; assay type: functional, cell-based; conditions: Bel-7402, 72 h
BGC-823 = test: Antiproliferative activity against human BGC823 cells after 72 hrs by CCK8 assay; assay type: functional, cell-based; conditions: Homo sapiens, BGC-823, 72 h
Huh-7 = test: Antiproliferative activity against human HuH7 cells after 72 hrs by CCK8 assay; assay type: functional, cell-based; conditions: Huh-7, 72 h
DU-145 = test: Antiproliferative activity against human DU145 cells after 72 hrs by CCK8 assay; assay type: functional, cell-based
[8] = Toxicity in nude mouse xenografted with human MDA-MB-231 cells assessed as decrease in body weight at 30 mg/kg, ig administered every 2 days for 19 days measured during compound dosing; assay type: organism-based; conditions: in vivo, po
Summary of the method: (§1)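 Nude mice carried MDA-MB-231 xenograft tumours and received vehicle or 30 mg/kg intragastrically every two days for 19 days. Estimated tumour volume and body weight were followed over time. Tumours were dissected from 5 mice per group and weighed. Data are mean±SD, n=5, Student t test.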

MDA-MB-231 [9] = test: Antitumor activity against human MDA-MB-231 cells xenografted in nude mouse assessed as tumor weight at 30 mg/kg, ig administered every 2 days for 19 days measured post last dose (reference value: 0.74 +/- 0.10 g); assay type: functional; summary of the method: as §1
MDA-MB-231 [10] = test: Antitumor activity against human MDA-MB-231 cells xenografted in nude mouse assessed as tumor size at 30 mg/kg, ig administered every 2 days for 19 days measured post last dose (reference value: 1065 +/- 142 mm'3); assay type: functional; summary of the method: as §1
K562 = test: Antiproliferative activity against human K562 cells after 72 hrs by CCK8 assay; assay type: functional, cell-based; conditions: Homo sapiens, K562, 72 h
HT-1080 = test: Antiproliferative activity against human HT1080 cells after 72 hrs by CCK8 assay; assay type: functional, cell-based; conditions: HT-1080, 72 h
SGC-7901 = test: Antiproliferative activity against human SGC7901 cells after 72 hrs by CCK8 assay; assay type: functional, cell-based; conditions: SGC-7901, 72 h

PI3-kinase subunit gamma/Phosphoinositide 3-kinase regulatory subunit 5, sequence (P48736 whole entry): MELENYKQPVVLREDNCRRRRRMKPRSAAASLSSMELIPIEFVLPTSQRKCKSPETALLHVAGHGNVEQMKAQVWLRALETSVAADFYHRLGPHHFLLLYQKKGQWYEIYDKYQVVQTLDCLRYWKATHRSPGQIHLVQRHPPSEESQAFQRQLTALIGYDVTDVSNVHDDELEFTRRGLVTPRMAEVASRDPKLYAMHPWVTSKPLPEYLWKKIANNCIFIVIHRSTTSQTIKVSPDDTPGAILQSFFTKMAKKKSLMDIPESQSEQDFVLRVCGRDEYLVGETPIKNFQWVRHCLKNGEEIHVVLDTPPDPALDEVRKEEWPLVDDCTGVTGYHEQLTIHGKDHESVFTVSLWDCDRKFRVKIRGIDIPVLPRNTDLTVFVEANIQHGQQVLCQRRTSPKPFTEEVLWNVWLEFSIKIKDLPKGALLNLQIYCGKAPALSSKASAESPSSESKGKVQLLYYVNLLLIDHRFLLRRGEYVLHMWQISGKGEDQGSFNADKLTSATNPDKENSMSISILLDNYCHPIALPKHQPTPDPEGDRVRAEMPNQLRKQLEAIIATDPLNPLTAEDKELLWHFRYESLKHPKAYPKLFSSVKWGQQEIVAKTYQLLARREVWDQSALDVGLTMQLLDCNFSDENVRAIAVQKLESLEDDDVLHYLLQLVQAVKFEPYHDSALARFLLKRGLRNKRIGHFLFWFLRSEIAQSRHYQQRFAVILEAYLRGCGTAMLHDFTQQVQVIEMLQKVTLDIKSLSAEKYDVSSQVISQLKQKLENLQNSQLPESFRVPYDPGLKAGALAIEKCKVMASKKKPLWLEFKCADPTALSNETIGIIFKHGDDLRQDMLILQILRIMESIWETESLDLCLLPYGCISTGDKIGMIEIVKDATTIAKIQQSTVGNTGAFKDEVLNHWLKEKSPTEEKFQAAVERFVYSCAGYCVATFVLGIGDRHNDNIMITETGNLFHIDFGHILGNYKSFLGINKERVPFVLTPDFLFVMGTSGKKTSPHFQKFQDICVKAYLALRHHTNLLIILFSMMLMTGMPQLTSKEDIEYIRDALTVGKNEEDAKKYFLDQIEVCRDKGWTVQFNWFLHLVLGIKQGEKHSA
PI3-kinase subunit gamma/Phosphoinositide 3-kinase regulatory subunit 5, sequence (Q8WYR1 whole entry, further chain): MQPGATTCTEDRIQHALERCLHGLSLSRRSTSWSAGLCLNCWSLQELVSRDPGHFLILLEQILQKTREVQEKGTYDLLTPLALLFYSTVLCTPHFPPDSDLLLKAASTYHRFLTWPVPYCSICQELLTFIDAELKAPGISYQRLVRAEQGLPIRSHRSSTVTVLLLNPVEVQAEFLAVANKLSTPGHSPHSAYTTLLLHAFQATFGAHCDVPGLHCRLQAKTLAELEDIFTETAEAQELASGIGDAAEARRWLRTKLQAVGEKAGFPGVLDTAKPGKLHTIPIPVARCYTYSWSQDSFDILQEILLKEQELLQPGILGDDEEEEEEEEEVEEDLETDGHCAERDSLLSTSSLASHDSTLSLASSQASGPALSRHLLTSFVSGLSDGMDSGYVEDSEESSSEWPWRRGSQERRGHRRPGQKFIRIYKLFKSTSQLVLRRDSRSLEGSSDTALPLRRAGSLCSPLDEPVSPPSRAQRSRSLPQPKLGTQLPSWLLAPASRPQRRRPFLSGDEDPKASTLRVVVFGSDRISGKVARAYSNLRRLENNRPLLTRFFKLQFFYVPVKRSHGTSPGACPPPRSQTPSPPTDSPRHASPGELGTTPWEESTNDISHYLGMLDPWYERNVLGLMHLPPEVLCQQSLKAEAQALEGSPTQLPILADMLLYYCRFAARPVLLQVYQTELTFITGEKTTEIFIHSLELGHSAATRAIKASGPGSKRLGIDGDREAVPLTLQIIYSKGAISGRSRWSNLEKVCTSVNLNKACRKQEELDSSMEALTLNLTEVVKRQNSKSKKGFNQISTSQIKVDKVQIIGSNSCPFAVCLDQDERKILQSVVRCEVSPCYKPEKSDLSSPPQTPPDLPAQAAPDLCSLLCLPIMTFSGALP

IC50 (HeLa) [µM] | IC50 [1] [µM] | IC50 (MCF7) [µM] | IC50 [4] [µM] | IC50 (PANC-1) [µM] | IC50 (U-937) [µM] | IC50 [5] [µM] | IC50 [6] [µM] | IC50 (A-431) [µM] | IC50 (A549) [µM] | IC50 (MOLT-4) [µM] | IC50 (Bel-7402) [µM] | IC50 (BGC-823) [µM] | IC50 (Huh-7) [µM] | IC50 (K562) [µM] | IC50 (HT-1080) [µM] | IC50 (SGC-7901) [µM] | SMILES | IC50 (NCI-N87) [µM] | inhibition (Homo sapiens [7]) | other results
> 100 | 0.018 | 12.8 | 0.08 | 3.47 | 4.74 | 0.013 | 2.01 | 10.5 | 9.13 | 1.96 |  |  |  |  |  |  | CS(=O)(=O)N1CCN(C(=O)c2ccc(Nc3nc(-c4cnc(N)cc4C(F)(F)F)cc(N4CCOCC4)n3)cc2)CC1 | 4.22 | Active | IC50 (SK-BR-3): 4.79 µM; Ratio IC50 (Homo sapiens [2]): 112; IC50 (MDA-MB-231 [3]): 4.34 µM; IC50 (PC-3): 19.5 µM; IC50 (HL-60): 2.49 µM
2.66 | 0.031 | 2.42 | 0.158 | 3.26 | 0.77 | 0.061 | 0.175 | 3.68 | 3.39 | 1 | 3.37 | 3.09 | 4.26 | 4.26 | 4.73 | 3.14 | Nc1cc(C(F)(F)F)c(-c2cc(N3CCOCC3)nc(N3C[C@@H]4OCCO[C@H]4C3)n2)cn1 (racemic) | 1.36 |  | IC50 (DU-145; du-145): 1.93 µM; Activity [8]: Non-Toxic; Activity (MDA-MB-231 [9]): 0.32 g; Activity (MDA-MB-231 [10]): 402 mm3
1.17 | 0.028 | 1.5 |  | 1.83 | 0.58 | 0.062 | 0.259 | 1.03 | 1.51 | 0.8 | 1.92 | 1.43 | 1.51 | 1.1 | 2.08 | 1.24 | Nc1cc(C(F)(F)F)c(-c2cc(N3CCOCC3)nc(N3CCOCC3)n2)cn1 [BUPARLISIB] | 0.66 | Active | IC50 (DU-145; Homo sapiens, DU-145, 72 h): 0.91 µM

From ChEMBL document CHEMBL4428050, “Design, Synthesis, and Biological Evaluation of Substituted Pyrimidines as Potential Phosphatidylinositol 3-Kinase (PI3K) Inhibitors” (J Med Chem, 2016)
